Experimental data published in publication PMC4100979 (Chembiochem : a European journal of chemical biology, 2013).
Entries after “also recorded” stand apart in the source; their conditions may differ.

What was measured:
[1] = tested on: GLP-1R and SUR1 on βTC3 cells; assay: Competition of 15 nM Eu-GLP-1/Glb 10 by unlabelled monomers in live βTC3 cells; format: binding; settings: 1.6 nM monomer vs 15 nM Eu-GLP-1/Glb 10, 1 hr, Figure 3
Outline: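 βTC3 cells, ~70,000/well, grown 3 days. They were exposed for 1 h to 15 nM Eu-labelled bivalent ligand with 4.1 fM or 1.6 nM unlabelled GLP-1 or Glb, in RPMI binding medium (1 mM 1,10-phenanthroline, 200 mg/L bacitracin, 0.5 mg/L leupeptin, 0.2% BSA). Non-specific binding was not measured. Cells were washed three times, then given enhancement solution for ≥30 min at 37°C. Eu time-resolved fluorescence was read at 340/615 nm. Quadruplicates unless noted.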

GLP-1R on βTC3 cells = target: T1, GLP-1R on βTC3 cells (Mus musculus, UniProt O35659); assay: Saturation binding of bivalent Eu-labelled ligand in presence of unlabelled Glb; settings: 300 nM Glb, below 35 nM Eu-ligand
T1 sequence (O35659 22-463): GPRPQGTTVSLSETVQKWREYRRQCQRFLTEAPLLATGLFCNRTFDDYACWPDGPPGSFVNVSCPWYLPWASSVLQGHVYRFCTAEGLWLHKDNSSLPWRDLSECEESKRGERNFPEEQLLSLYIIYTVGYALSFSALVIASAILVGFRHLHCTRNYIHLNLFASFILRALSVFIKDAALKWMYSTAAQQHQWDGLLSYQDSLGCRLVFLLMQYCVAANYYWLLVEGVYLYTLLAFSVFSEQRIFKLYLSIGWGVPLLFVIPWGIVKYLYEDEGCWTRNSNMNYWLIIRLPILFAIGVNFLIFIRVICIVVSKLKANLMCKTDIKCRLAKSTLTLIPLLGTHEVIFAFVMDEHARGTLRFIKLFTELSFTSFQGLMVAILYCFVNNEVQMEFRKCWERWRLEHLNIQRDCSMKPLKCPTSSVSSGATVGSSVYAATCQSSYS

INS 832/3 cells = assay: Insulin secretion; format: cell-based, rat; settings: 20 mM glucose vs 1 mM glucose, 2 hour incubation; p<0.05
Outline: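 INS 832/3 cells were seeded at 500,000/well and grown 72 h. They were rinsed in HBSS with 1 mM glucose, then held 2 h in the same. Medium was replaced with the test glucose level (1 or 20 mM) ± secretagogues for 2 h. Secreted insulin was measured by rat insulin ELISA (ng/ml) and expressed as % of the mean 1 mM glucose secretion within each experiment.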

Row | Compound | effect of unlabelled monomer on bivalent binding [1] | effect of unlabelled Glb on high affinity binding of Eu-GLP-1/Glb 10 (GLP-1R on βTC3 cells) | induction of insulin secretion by glucose (INS 832/3 cells)
1 | COc1ccc(Cl)cc1C(=O)NCCc1ccc(S(=O)(=O)NC(=O)NC2CCCCC2)cc1 [Glb, glibenclamide] | bivalent binding is lost | blocks high affinity binding; also recorded: blocked the high affinity binding | –
2 | OC[C@H]1OC(O)[C@H](O)[C@@H](O)[C@@H]1O (stereo partly shown) [glucose] | – | – | ~ 4 fold
3 | GLP-1: unlabelled GLP-1 monomer used as competitor | bivalent binding is lost | – | –
